The values that follow come from BindingDB's records for doi:10.1021/jm049389h (Johns Hopkins University, 2005).

Each structure is given as a SMILES string.

The experiment deals with Fatty acid synthase (Homo sapiens, UniProt P49327). In words: Inhibitory concentration against purified human fatty acid synthase activity in ZR-75-1 breast cancer cells. The method, boiled down: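 FAS purified from ZR-75-1 human breast cancer cells (2 µg per well). Overall reaction read at 37 °C as malonyl-CoA-dependent NADPH oxidation at 340 nm, every 10 s for 5 min. Average of duplicate runs; neg means IC50 > 50 µg/mL.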
Fatty acid synthase, sequence (P49327 whole entry): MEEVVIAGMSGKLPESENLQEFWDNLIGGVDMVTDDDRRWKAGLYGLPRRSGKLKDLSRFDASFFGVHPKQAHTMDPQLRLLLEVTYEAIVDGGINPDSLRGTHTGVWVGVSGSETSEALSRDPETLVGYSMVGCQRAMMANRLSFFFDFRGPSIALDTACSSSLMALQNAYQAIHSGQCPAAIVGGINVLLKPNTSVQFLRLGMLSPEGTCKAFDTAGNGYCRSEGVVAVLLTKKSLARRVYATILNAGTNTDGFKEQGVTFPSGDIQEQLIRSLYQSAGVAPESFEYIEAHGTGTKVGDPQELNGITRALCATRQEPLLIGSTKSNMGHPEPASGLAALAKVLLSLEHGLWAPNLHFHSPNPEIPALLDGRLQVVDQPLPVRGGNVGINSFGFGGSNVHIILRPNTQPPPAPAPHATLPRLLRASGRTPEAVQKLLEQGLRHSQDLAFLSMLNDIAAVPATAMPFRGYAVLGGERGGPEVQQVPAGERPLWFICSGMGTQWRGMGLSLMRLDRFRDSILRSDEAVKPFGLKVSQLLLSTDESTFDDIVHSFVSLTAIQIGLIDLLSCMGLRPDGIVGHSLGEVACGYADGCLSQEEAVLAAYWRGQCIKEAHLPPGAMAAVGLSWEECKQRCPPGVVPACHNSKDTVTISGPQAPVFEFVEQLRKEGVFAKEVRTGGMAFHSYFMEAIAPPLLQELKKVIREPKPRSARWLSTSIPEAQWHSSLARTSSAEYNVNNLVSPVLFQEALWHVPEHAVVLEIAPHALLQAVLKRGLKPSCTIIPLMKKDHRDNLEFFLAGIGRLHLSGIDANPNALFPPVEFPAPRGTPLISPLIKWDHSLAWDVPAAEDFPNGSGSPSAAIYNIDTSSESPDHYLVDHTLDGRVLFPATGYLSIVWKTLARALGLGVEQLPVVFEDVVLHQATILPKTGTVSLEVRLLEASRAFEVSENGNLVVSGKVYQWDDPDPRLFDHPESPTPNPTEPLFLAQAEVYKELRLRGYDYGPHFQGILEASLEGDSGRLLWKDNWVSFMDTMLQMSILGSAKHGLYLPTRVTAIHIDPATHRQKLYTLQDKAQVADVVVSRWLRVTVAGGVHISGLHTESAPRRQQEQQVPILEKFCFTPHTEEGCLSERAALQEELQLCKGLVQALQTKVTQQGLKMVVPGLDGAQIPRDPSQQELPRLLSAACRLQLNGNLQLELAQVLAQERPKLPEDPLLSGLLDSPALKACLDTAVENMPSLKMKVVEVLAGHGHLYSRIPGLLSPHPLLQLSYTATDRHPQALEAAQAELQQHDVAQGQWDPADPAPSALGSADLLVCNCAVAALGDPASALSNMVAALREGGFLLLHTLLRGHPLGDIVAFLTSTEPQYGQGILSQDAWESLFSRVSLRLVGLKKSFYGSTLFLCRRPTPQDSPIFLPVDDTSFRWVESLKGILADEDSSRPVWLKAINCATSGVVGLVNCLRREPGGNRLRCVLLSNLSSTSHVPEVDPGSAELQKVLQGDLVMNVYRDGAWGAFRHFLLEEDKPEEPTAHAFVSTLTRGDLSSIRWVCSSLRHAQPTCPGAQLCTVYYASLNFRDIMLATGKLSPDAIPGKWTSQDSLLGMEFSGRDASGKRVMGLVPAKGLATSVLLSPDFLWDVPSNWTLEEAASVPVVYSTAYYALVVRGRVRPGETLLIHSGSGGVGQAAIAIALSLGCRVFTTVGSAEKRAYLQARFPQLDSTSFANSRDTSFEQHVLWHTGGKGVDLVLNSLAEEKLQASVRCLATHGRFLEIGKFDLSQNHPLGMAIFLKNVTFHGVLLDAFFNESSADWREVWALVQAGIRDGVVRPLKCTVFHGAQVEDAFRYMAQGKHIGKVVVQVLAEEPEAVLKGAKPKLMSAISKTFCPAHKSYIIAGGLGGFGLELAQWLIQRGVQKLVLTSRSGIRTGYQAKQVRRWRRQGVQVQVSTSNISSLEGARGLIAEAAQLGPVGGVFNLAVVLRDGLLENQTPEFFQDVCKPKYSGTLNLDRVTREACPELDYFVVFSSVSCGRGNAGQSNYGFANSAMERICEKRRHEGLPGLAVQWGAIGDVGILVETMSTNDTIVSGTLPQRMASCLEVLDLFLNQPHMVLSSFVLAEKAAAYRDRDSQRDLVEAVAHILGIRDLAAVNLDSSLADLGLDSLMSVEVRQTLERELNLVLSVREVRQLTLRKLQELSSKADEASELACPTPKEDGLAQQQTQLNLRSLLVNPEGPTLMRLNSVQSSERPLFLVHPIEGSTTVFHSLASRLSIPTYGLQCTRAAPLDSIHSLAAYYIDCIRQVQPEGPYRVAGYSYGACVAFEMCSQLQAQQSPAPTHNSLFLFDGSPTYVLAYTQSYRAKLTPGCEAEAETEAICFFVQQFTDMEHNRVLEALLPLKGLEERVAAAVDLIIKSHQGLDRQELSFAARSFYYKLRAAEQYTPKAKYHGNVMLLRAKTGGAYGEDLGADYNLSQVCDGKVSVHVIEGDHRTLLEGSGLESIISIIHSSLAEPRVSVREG

The term IC50 denotes the concentration at which inhibition is half-maximal. `C=C/C(C)=C/[C@@]1(C)SC(=O)C(C)C1=O` (stereo partly drawn) [(R)-(+)-Thiolactomycin] showed an IC50 of 99.8 µM.
